Assay results pooled from the literature.
Each line is one published result; the experiments were not run side by side.

| SMILES | test system | setting | endpoint | value |
| --- | --- | --- | --- | --- |
| O=C(O)C1CCN(c2ncc(-c3ccc4c(c3)OCCCO4)s2)CC1 | male Swiss mouse, plasma | oral, 30 mg/kg, 4 h, single dose | concentration | 3890 ng/mL |
| CC(C)(Nc1nc(-c2ccccn2)nc2ccccc12)c1ccccn1 | female BALB/c mouse, plasma | oral, 50 mg/kg, 2 h | concentration | 4230 ng/mL |
| CC(C)Oc1cccc(-c2cnc(N3CCC(C(N)=O)CC3)s2)c1 | male Swiss mouse, plasma | oral, 30 mg/kg, 8 h, single dose | concentration | 8.49 ng/mL |
| CC(C)(O)c1ccccc1-c1ccc2[nH]c(/C=C/c3ccc(C(F)(F)F)cc3)nc2c1 | male human, plasma | oral, 15 mg, single dose, fasted, healthy volunteers | MRT | 84 h |
| CC(C)(C)c1ccc(O)c(CN(Cc2cc(C(C)(C)C)ccc2O)C2CCC(NC(N)=O)CC2)c1 (centres unmarked) | male C57BL/6 mouse, plasma | intraperitoneal, 5 mg/kg, single dose | half-life | 2.4 h |
| CC(C)CN(C[C@@H](O)[C@H](Cc1ccccc1)NC(=O)O[C@H]1CO[C@H]2OCC[C@H]21)S(=O)(=O)c1ccc(N)cc1 | BALB/c mouse, brain | intravenous, 2.5 mg/kg, 6 h | concentration | 1.36 ng/g |
| O=c1nc(N2CCN(CC3CCCCC3)CC2)sc2c([N+](=O)[O-])cc(C(F)(F)F)cc12 | CD-1 mouse, plasma | intravenous, 10 mg/kg, 4 h | concentration | 139 ng/mL |
| c1cnc2ccc(Nc3nc(NC4CC4)c4nc[nH]c4n3)cc2c1 | human, plasma | oral, 100 mg/m², patients | MRT(0-t) | 8.1 h |
